From ChEMBL document CHEMBL2177043, “HIV-1 X4 activities of polycationic "viologen" based dendrimers by interaction with the chemokine receptor CXCR4: study of structure-activity relationship” (J Med Chem, 2012) come the findings set out here.

Broadly, the IC50 is the midpoint of a concentration-inhibition curve. As a reminder, the CC50 is the concentration that lowers cell viability or growth by half.

Data set [1] addresses T1, C-X-C chemokine receptor type 4 (Homo sapiens, UniProt P61073). Kind of data set: Inhibition of CXCL-12'AF647 binding to CXCR4 in human SUPT1 cells incubated for 15 mins by FACS. Type of data set: cell-based. A digest of the protocol:
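SupT1 cells (high CXCR4) washed, then incubated 15 min at room temperature with compounds at varied concentrations in HBSS containing 20 mM HEPES and 0.2% BSA, pH 7.4. CXCL12-AF647 added at 25 ng/mL final for 30 min at room temperature. Cells washed, fixed in 1% paraformaldehyde, and read by flow cytometry on FL4.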
For orientation: Flow cytometry measures light scatter and fluorescence of single cells or particles in a stream.

Data set [2] concerns the target T1, C-X-C chemokine receptor type 4. Kind of data set: Inhibition of anti-CXCR4 mAbs clone 1D9 binding to CXCR4 in human SUPT1 cells incubated for 30 mins by FACS.
Data set [3] relates to Human immunodeficiency virus 1. Put plainly: Antiviral activity against X4 HIV1 NL4.3 infected in human PBMC assessed as inhibition of viral replication pre-incubated for 30 mins measured 5 days post infection by MTT assay. Type of data set: functional, organism-based. Conditions: Human immunodeficiency virus 1, NL4.3. A digest of the protocol: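 Human PBMC infected with HIV-1 NL4.3. IC₅₀ is the concentration inhibiting viral replication by 50%, averaged over two independent experiments. Cytotoxicity (CC₅₀, 50% loss of PBMC viability) evaluated in the same assay.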

Data set [4] deals with T1, C-X-C chemokine receptor type 4. Kind of data set: Inhibition of anti-CXCR4 mAbs clone 173 binding to CXCR4 in human SUPT1 cells incubated for 30 mins by FACS.
Data set [5] has as its system Human immunodeficiency virus 1. Put plainly: Antiviral activity against X4 HIV1 NL4.3 infected in human MT4 cells assessed as inhibition of viral replication pre-incubated for 30 mins […]. The data set is classed as functional, organism-based. Conditions: Human immunodeficiency virus 1, NL4.3, MT4.
Data set [6] addresses T1, C-X-C chemokine receptor type 4. Kind of data set: Inhibition of anti-CXCR4 mAbs clone 12G5 binding to CXCR4 in human SUPT1 cells incubated for 30 mins by FACS.
In data set [7] the target is C-C chemokine receptor type 5 (Homo sapiens, UniProt P51681). Kind of data set: Antagonist activity against CCR5 expressed in U87.CD4.CCR5 cells assessed as inhibition of CCL3L1-induced calcium signaling incubated for 10 mins by FLIPR. Type of data set: functional, cell-based. A digest of the protocol: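 U87.CD4.CCR5 cells seeded at 2 × 10⁴/well on 0.2% gelatin the day before, loaded with 4 μM Fluo-3 AM for 45 min at 37 °C, washed, then preincubated with compounds at varied concentrations in assay buffer for 10 min at 37 °C. Stimulated with 10 ng/mL LD78β (CCL3L1); Ca²⁺ flux recorded by FLIPR.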

Data set [8] is described as follows: Cytotoxicity against human MT4 cells by MTT assay. Type of data set: cell-based.
Data set [9] is described as follows: Cytotoxicity against human PBMC cells by MTT assay. Type of data set: cell-based.
Data set [10] addresses T1, C-X-C chemokine receptor type 4. Kind of data set: Antagonist activity against CXCR4 expressed in U87.CD.CXCR4 cells assessed as inhibition of CXCL12-induced calcium signaling incubated for 10 mins by FLIPR. The data set is classed as functional, cell-based. A digest of the protocol:
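U87.CD4.CXCR4 cells seeded at 2 × 10⁴/well on 0.2% gelatin the day before, loaded with 4 μM Fluo-3 AM for 45 min at 37 °C, washed, then preincubated with compounds at varied concentrations in assay buffer for 10 min at 37 °C. Challenged with 25 ng/mL CXCL12; Ca²⁺ flux followed over time by FLIPR.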

T1 sequence (P61073 whole entry): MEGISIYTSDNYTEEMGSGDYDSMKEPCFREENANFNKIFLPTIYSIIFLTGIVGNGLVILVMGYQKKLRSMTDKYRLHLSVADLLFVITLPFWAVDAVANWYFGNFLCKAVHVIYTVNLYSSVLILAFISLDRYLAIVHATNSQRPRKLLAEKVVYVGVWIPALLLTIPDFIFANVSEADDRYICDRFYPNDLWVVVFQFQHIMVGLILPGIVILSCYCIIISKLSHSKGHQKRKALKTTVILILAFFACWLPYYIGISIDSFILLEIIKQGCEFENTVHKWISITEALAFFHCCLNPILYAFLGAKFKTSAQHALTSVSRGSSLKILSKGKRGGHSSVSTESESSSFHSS

As to `Cc1cn(CCC[n+]2ccc(-c3cc[n+](Cc4cc(C[n+]5ccc(-c6cc[n+](CCCn7cc(C)c(=O)[nH]c7=O)cc6)cc5)cc(C[n+]5ccc(-c6cc[n+](Cc7cc(C[n+]8ccc(-c9cc[n+](Cc%10cc(C[n+]%11ccc(-c%12cc[n+](CCCn%13cc(C)c(=O)[nH]c%13=O)cc%12)cc%11)cc(C[n+]%11ccc(-c%12cc[n+](CCCn%13cc(C)c(=O)[nH]c%13=O)cc%12)cc%11)c%10)cc9)cc8)cc(C[n+]8ccc(-c9cc[n+](Cc%10cc(C[n+]%11ccc(-c%12cc[n+](CCCn%13cc(C)c(=O)[nH]c%13=O)cc%12)cc%11)cc(C[n+]%11ccc(-c%12cc[n+](CCCn%13cc(C)c(=O)[nH]c%13=O)cc%12)cc%11)c%10)cc9)cc8)c7)cc6)cc5)c4)cc3)cc2)c(=O)[nH]c1=O.F[P-](F)(F)(F)(F)F.F[P-](F)(F)(F)(F)F.F[P-](F)(F)(F)(F)F.F[P-](F)(F)(F)(F)F.F[P-](F)(F)(F)(F)F.F[P-](F)(F)(F)(F)F.F[P-](F)(F)(F)(F)F.F[P-](F)(F)(F)(F)F.F[P-](F)(F)(F)(F)F.F[P-](F)(F)(F)(F)F.F[P-](F)(F)(F)(F)F.F[P-](F)(F)(F)(F)F.F[P-](F)(F)(F)(F)F.F[P-](F)(F)(F)(F)F.F[P-](F)(F)(F)(F)F.F[P-](F)(F)(F)(F)F.F[P-](F)(F)(F)(F)F.F[P-](F)(F)(F)(F)F`, the concentration for half-maximal inhibition (IC50) in [1] was 231 nM; in data set [2], 516 nM; in data set [3] it was 0.89 µg/mL; in [4], 403 nM; in data set [5], 1.8 µg/mL; in data set [6], 352 nM. Further, the values for the 50% inhibitory concentration (IC50) in [7] and in data set [10] were 1.87 µM and 279 nM, respectively. Also, the 50% cytotoxic concentration (CC50) in [8] is 10 µg/mL; in data set [9], 20 µg/mL.

For `c1cc(CN2CCCNCCNCCCNCC2)ccc1CN1CCCNCCNCCCNCC1` [PLERIXAFOR], the CC50 in data set [8] and in [9] was over 10 µg/mL each time.

Turning to `CCc1cc[n+](-c2cc[n+](Cc3cc(C[n+]4ccc(-c5cc[n+](CC)cc5)cc4)cc(C[n+]4ccc(-c5cc[n+](Cc6cc(C[n+]7ccc(-c8cc[n+](Cc9cc(C[n+]%10ccc(-c%11cc[n+](CC)cc%11)cc%10)cc(C[n+]%10ccc(-c%11cc[n+](CC)cc%11)cc%10)c9)cc8)cc7)cc(-[n+]7ccc(-c8cc[n+](-c9cc(C[n+]%10ccc(-c%11cc[n+](Cc%12cc(C[n+]%13ccc(-c%14cc[n+](CC)cc%14)cc%13)cc(C[n+]%13ccc(-c%14cc[n+](CC)cc%14)cc%13)c%12)cc%11)cc%10)cc(C[n+]%10ccc(-c%11cc[n+](Cc%12cc(C[n+]%13ccc(-c%14cc[n+](CC)cc%14)cc%13)cc(C[n+]%13ccc(-c%14cc[n+](CC)cc%14)cc%13)c%12)cc%11)cc%10)c9)cc8)cc7)c6)cc5)cc4)c3)cc2)cc1.F[P-](F)(F)(F)(F)F.F[P-](F)(F)(F)(F)F.F[P-](F)(F)(F)(F)F.F[P-](F)(F)(F)(F)F.F[P-](F)(F)(F)(F)F.F[P-](F)(F)(F)(F)F.F[P-](F)(F)(F)(F)F.F[P-](F)(F)(F)(F)F.F[P-](F)(F)(F)(F)F.F[P-](F)(F)(F)(F)F.F[P-](F)(F)(F)(F)F.F[P-](F)(F)(F)(F)F.F[P-](F)(F)(F)(F)F.F[P-](F)(F)(F)(F)F.F[P-](F)(F)(F)(F)F.F[P-](F)(F)(F)(F)F.F[P-](F)(F)(F)(F)F.F[P-](F)(F)(F)(F)F.F[P-](F)(F)(F)(F)F.F[P-](F)(F)(F)(F)F.F[P-](F)(F)(F)(F)F.F[P-](F)(F)(F)(F)F.F[P-](F)(F)(F)(F)F.F[P-](F)(F)(F)(F)F.F[P-](F)(F)(F)(F)F.F[P-](F)(F)(F)(F)F`, the IC50 was 285 nM in [1]; 446 nM in data set [2]; 0.12 µg/mL in data set [3]; 203 nM in data set [4]; 0.9 µg/mL in [5]; 344 nM in data set [6]. Moreover, the results for the IC50 in data set [7] and in [10] were 12.1 µM and 538 nM, respectively. Further, the CC50 in data set [8] stood at 34 µg/mL; in [9], 100 µg/mL.
